Source: ChEMBL document CHEMBL4270573, “Novel nicotinoyl pyrazoline derivates bearing N-methyl indole moiety as antitumor agents: Design, synthesis and evaluation” (Eur J Med Chem, 2018)
Calls of active or inactive are those of the source. The rule behind the calls is not given here.

How the values were obtained:
[1] = Cytotoxicity against HEK293T cells assessed as reduction in cell viability after 48 hrs by MTT assay; format: cell-based, HEK-293T; details: human
[2] = system: HepG2; experiment: Cell cycle arrest in human HepG2 cells assessed as accumulation at G2/M phase after 6 to 24 hrs by propidium iodide staining based flow cytometric analysis; format: functional
Method in brief: (§1)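 HepG2 and HeLa cells were exposed to 0, 0.020, 0.040, 0.060, 0.080 or 0.10 µM for 6, 12 or 24 h. DNA content was stained with propidium iodide and analysed by flow cytometry to give the percentage of cells in G0/G1, S and G2/M phases; sub-G1 cells were also recorded.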

[3] = system: HeLa; experiment: Cell cycle arrest in human HeLa cells assessed as accumulation at S phase at 0.020 uM after 24 hrs by propidium iodide staining based flow cytometric analysis (reference value: 17.46%); format: functional; method in brief: as §1
[4] = system: HeLa; experiment: Cell cycle arrest in human HeLa cells assessed as accumulation at G2/M phase at 0.040 uM after 24 hrs by propidium iodide staining based flow cytometric analysis (reference value: 17.72%); format: functional; method in brief: as §1
[5] = system: HeLa; experiment: Cell cycle arrest in human HeLa cells assessed as accumulation at G0/G1 phase at 0.060 uM after 24 hrs by propidium iodide staining based flow cytometric analysis (reference value: 66.26%); format: functional; method in brief: as §1
[6] = system: HeLa; experiment: Cell cycle arrest in human HeLa cells assessed as accumulation at S phase at 0.060 uM after 24 hrs by propidium iodide staining based flow cytometric analysis (reference value: 17.46%); format: functional; method in brief: as §1
[7] = system: HeLa; experiment: Cell cycle arrest in human HeLa cells assessed as accumulation at S phase at 0.080 uM after 24 hrs by propidium iodide staining based flow cytometric analysis (reference value: 17.46%); format: functional; method in brief: as §1
[8] = system: HeLa; experiment: Cell cycle arrest in human HeLa cells assessed as accumulation at G0/G1 phase at 0.10 uM after 24 hrs by propidium iodide staining based flow cytometric analysis (reference value: 66.26%); format: functional; method in brief: as §1
[9] = system: HeLa; experiment: Cell cycle arrest in human HeLa cells assessed as accumulation at G2/M phase at 0.10 uM after 24 hrs by propidium iodide staining based flow cytometric analysis (reference value: 17.72%); format: functional; method in brief: as §1
[10] = system: HepG2; experiment: Cell cycle arrest in human HepG2 cells assessed as accumulation at S phase at 0.020 uM after 24 hrs by propidium iodide staining based flow cytometric analysis (reference value: 20.40%); format: functional; method in brief: as §1
[11] = system: HepG2; experiment: Cell cycle arrest in human HepG2 cells assessed as accumulation at S phase at 0.10 uM after 24 hrs by propidium iodide staining based flow cytometric analysis (reference value: 20.40%); format: functional; method in brief: as §1
[12] = system: HeLa; experiment: Induction of apoptosis in human HeLa cells assessed as late apoptotic cells at 0.040 uM after 24 hrs by Annexin V-FITC/propidium iodide staining based flow cytometric analysis (reference value: 4.98%); format: functional
Method in brief: (§2)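 HepG2 and HeLa cells were exposed to 0, 0.02, 0.040, 0.060, 0.080 and 0.10 µM for 6, 12 and 24 h. Cells were double-stained with Annexin V-FITC/PI and read by flow cytometry. Apoptotic rate was the percentage of FITC-positive cells, counting early plus late apoptotic.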

[13] = system: HeLa; experiment: Induction of apoptosis in human HeLa cells assessed as late apoptotic cells at 0.060 uM after 24 hrs by Annexin V-FITC/propidium iodide staining based flow cytometric analysis (reference value: 4.98%); format: functional; method in brief: as §2
[14] = system: HeLa; experiment: Induction of apoptosis in human HeLa cells assessed as late apoptotic cells at 0.10 uM after 24 hrs by Annexin V-FITC/propidium iodide staining based flow cytometric analysis (reference value: 4.98%); format: functional; method in brief: as §2
[15] = system: HepG2; experiment: Induction of apoptosis in human HepG2 cells assessed as early apoptotic cells at 0.020 uM after 24 hrs by Annexin V-FITC/propidium iodide staining based flow cytometric analysis (reference value: 2.31%); format: functional; method in brief: as §2
[16] = system: HepG2; experiment: Induction of apoptosis in human HepG2 cells assessed as necrotic cells at 0.040 uM after 24 hrs by Annexin V-FITC/propidium iodide staining based flow cytometric analysis (reference value: 0.270%); format: functional; method in brief: as §2
[17] = system: HepG2; experiment: Induction of apoptosis in human HepG2 cells assessed as early apoptotic cells at 0.060 uM after 24 hrs by Annexin V-FITC/propidium iodide staining based flow cytometric analysis (reference value: 2.31%); format: functional; method in brief: as §2
[18] = system: HepG2; experiment: Induction of apoptosis in human HepG2 cells assessed as late apoptotic cells at 0.060 uM after 24 hrs by Annexin V-FITC/propidium iodide staining based flow cytometric analysis (reference value: 2.93%); format: functional; method in brief: as §2
[19] = system: HepG2; experiment: Induction of apoptosis in human HepG2 cells assessed as necrotic cells at 0.060 uM after 24 hrs by Annexin V-FITC/propidium iodide staining based flow cytometric analysis (reference value: 0.270%); format: functional; method in brief: as §2
[20] = system: HepG2; experiment: Induction of apoptosis in human HepG2 cells assessed as necrotic cells at 0.080 uM after 24 hrs by Annexin V-FITC/propidium iodide staining based flow cytometric analysis (reference value: 0.270%); format: functional; method in brief: as §2
[21] = system: HeLa; experiment: Antitumor activity against human HeLa cells xenografted in nude mouse assessed as tumor volume at 20 mg/kg, ip after 14 days (reference value: 2292.17 mm3); format: functional
[22] = system: HeLa; experiment: Antitumor activity against human HeLa cells xenografted in nude mouse assessed as tumor weight at 10 mg/kg, ip after 14 days (reference value: 1.54 g); format: functional
[23] = system: Mus musculus; experiment: Toxicity in nude mouse xenografted with human HeLa cells assessed as body weight loss at 10 to 20 mg/kg, ip after 14 days; format: organism-based; details: in vivo, 336 h
[24] = system: HeLa; experiment: Antitumor activity against human HeLa cells xenografted in nude mouse assessed as loose and irregular arrangement of tumor cells at 10 to 20 mg/kg, ip after 14 days by hematoxylin and eosin staining based microscopic analysis; format: functional, organism-based
Method in brief: (§3)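 Excised tumours and heart, liver, kidney and spleen were H&E-stained and examined microscopically. Tumour scoring covered cell arrangement and necrosis. Organ scoring covered inflammatory infiltration, edema, necrosis and cell morphology.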

[25] = system: Mus musculus; experiment: Nephrotoxicity in nude mouse xenografted with human HeLa cells assessed as cellular inflammatory infiltration in kidney at 10 to 20 mg/kg, ip after 14 days by hematoxylin and eosin staining based microscopic analysis; format: toxicity, organism-based; details: in vivo, 336 h
[26] = system: Mus musculus; experiment: Cardiotoxicity in nude mouse xenografted with human HeLa cells assessed as necrosis in heart at 10 to 20 mg/kg, ip after 14 days by hematoxylin and eosin staining based microscopic analysis; format: toxicity, organism-based; details: in vivo, 336 h; method in brief: as §3
[27] = system: Mus musculus; experiment: Hepatotoxicity in nude mouse xenografted with human HeLa cells assessed as morphological changes in liver cells at 10 to 20 mg/kg, ip after 14 days by hematoxylin and eosin staining based microscopic analysis; format: toxicity, organism-based; details: in vivo, 336 h
Method in brief: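 HeLa xenograft nude mice with tumours near 100 mm³, randomised to four groups of 28 mice in total. Dosing was intraperitoneal: vehicle, CA-4 10 mg/kg, or test compound at 10 or 20 mg/kg, continued for 14 days. Heart, liver, kidney and spleen were then H&E-stained and examined for inflammatory infiltration, edema, necrosis and cell morphology.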

[28] = system: Mus musculus; experiment: Cardiotoxicity in nude mouse xenografted with human HeLa cells assessed as morphological changes in heart cells at 10 to 20 mg/kg, ip after 14 days by hematoxylin and eosin staining based microscopic analysis; format: toxicity, organism-based; details: in vivo, 336 h; method in brief: as §3

COc1cccc(C2=NN(C(=O)c3ccc(C)nc3)C(c3cn(C)c4ccc(OC)cc34)C2)c1 (stereo not drawn)
CC50 at 48 h [1]: > 300 µM
Activity [2]: Dose-dependent effect
Activity [3]: 9.62%
Activity [4]: 27.81%
Activity [5]: 8.57%
Activity [6]: 16.47%
Activity [7]: 9.17%
Activity [8]: 6.19%
Activity [9]: 61.12%
Activity [10]: 19.81%
Activity [11]: 27.64%
Activity [12]: 3.95%
Activity [13]: 6.49%
Activity [14]: 8.26%
Activity [15]: 3.18%
Activity [16]: 2.2%
Activity [17]: 7.94%
Activity [18]: 4.9%
Activity [19]: 1.45%
Activity [20]: 2.95%
Activity [21]: 881.93 mm3
Activity [22]: 0.91 g
Activity [23]: Non-Toxic
Activity [24]: Active
Activity [25]: Non-Toxic
Activity [26]: Non-Toxic
Activity [27]: Non-Toxic
Activity [28]: Non-Toxic
